M1 antag: M1 muscarinic receptor (rat) antagonism | CHO-M1 cells, Fluo-4 calcium, ACh EC80 antagonist mode; active compounds read low | B-score at 10 µM | P08482 | AID 628 | 3.4% of 64,000 active;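 active means calcium fluorescence response, raw or row-and-column corrected B-score, differing from the plate sample mean either way at a set confidence level, mostly lower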
Target sequence (P08482 whole entry, looked up): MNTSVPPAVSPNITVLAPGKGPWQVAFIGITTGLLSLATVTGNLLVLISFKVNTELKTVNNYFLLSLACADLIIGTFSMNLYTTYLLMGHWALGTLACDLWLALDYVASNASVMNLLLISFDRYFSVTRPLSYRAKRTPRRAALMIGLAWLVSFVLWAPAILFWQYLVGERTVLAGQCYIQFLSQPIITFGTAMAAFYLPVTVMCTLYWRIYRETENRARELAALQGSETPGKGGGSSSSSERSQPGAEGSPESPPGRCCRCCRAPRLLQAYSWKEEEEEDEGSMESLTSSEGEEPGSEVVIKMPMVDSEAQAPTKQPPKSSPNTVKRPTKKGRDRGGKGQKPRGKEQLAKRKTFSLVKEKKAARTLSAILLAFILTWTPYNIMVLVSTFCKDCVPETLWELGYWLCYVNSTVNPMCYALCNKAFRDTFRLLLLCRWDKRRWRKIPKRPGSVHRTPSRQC
SF1 activator: activators of human nuclear receptor SF-1. CHO-K1 Gal4-SF-1 LBD luciferase reporter; % increase over DMSO SF-1-specific signal. activation, % at 10 µM. 1.9% of 65,000 active;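 active means activation above the mean activation of all tested compounds plus 3 SD, cut at about 50% in these data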
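Compound – one dose, 10 µM compound, 1% DMSO · Test system – transient Gal4-SF-1 LBD reporter, CHO-K1 · Input – 4,000 cells in each well · Read-out basis – percent activation relative to DMSO median and mock-transfected background · Replicates – single measurement per compound · Technique – steady-glow luciferase luminescence, read after 15 min reagent incubation · Timing – 20 h compound treatment, 37 °C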
D1 mod: allosterically modulates the human D1 dopamine receptor; P21728; HEK293 D1, CRE-luciferase, dopamine EC30 potentiation; actives deviate in either direction; 5.9% of 58,000 active; B-score at 10 µM;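 active means luminescence count or its row- and column-corrected plate score outside the 99.7% band of the plate's sample wells, on either side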
mHtt clearance: mutant huntingtin protein clearance. HeLa Exon1htt(103Q)mCFP, aggregate imaging; zero = plate's median compound well. inhibition, % at 1.5 µM. 0.42% of 47,000 active. AID 853;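 active means inhibition of aggregate fluorescence above about 70%, also judged a hit by eye on the cell image, limit read from the data, passing the limit was not always enough; inconclusive means no rule stated for this call; inactive means not judged a hit on image review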;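 further: cells exposed to compound for three days before fixation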
RORa activator: RORA (human) activation | P35398 | CHO-K1 Gal4-RORA LBD luciferase reporter, luminescence; percent increase over mock-subtracted basal signal | activation, % at 10 µM | 1.5% of 65,000 active | AID 560;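 active means activation above the mean of all tested compounds plus 3 SD, cut at about 49% in these data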;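 further: 0% = DMSO-treated RORA cells and 100% = added signal equal to DMSO minus mock-transfected cells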
M1 agonist: M1 muscarinic receptor agonism; CHO-M1 cells, Fluo-4 calcium fluorescence, agonist mode; active compounds read high; B-score at 10 µM; AID 626; 3% of 64,000 active;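 active means fluorescence rise, raw or as B-score row- and column-corrected plate score, outside the 99.7% band of its plate's samples, either direction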
M1 agonist conf: rat M1 muscarinic agonism, confirmation. CHO-M1 cells, Fluo-4 calcium fluorescence, agonist mode; actives lie on both sides. 19% of 1,700 active. fluorescence change (max-min) at 10 µM. shares compounds with M1 agonist;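 active means fluorescence change differs from the solvent-only DMSO control mean at a set confidence level in both duplicate runs; inconclusive means differs from solvent-only control mean in just one of two runs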;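 further: an EC20 dose of acetylcholine follows compound addition during the same imaging run; raw fluorescence intensity difference in instrument units with no normalization to controls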
M4 agonist ctr: rat M4 muscarinic agonism, M1 counter-screen; shares compounds with M1 agonist; CHO M4/Gqi5 cells, Fluo-4 calcium fluorescence, agonist mode; actives lie on both sides; fluorescence change (max-min) at 10 µM; 9% of 1,700 active;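 active means fluorescence change differing from the plate's solvent-only control wells at 99.7% confidence in both duplicates, whether higher or lower; inconclusive means differs from solvent controls in only one of two duplicates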
M1 antag conf: confirmation of rat M1 muscarinic receptor antagonists; shares compounds with M1 antag; CHO-M1 cells, Fluo-4 calcium, ACh EC80 antagonism; active compounds read low; calcium response (max-min fluorescence) at 10 µM; 43% of 1,700 active;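 active means calcium response below the same-plate mean of wells given acetylcholine alone at its 80%-effect dose, minus 3 SD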;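 further: raw fluorescence intensity difference in arbitrary instrument units and not normalized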
mGluR4 antag: selectivity test for M1 antagonists: human mGluR4 receptor; shares compounds with M1 antag; CHO-mGluR4 calcium flux, Fluo-4 fluorescence, glutamate EC80; active compounds read low; fluorescence response (max-min) at 10 µM; 0.9% of 1,700 active; AID 678;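 active means fluorescence response below the plate's average for near-maximal glutamate wells, less 3 SD of those wells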;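 further: raw unnormalized fluorescence span taken in the window right after glutamate addition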
D1 PAM confirm: confirmation of human D1 dopamine receptor allosteric modulators; AID 642; luminescence at 10 µM; 88% of 2,200 active; HEK293 D1 CRE-luciferase, dopamine EC30 potentiation; active compounds read high; shares compounds with D1 mod;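 active means luminescence in either of two replicates above the same-plate mean plus 3 SD of the low-dose dopamine control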
D1 ag no DA: secondary test of D1 modulators: activity without dopamine; luminescence at 10 µM; HEK293 D1 CRE-luciferase, luminescence, no dopamine; active compounds read high; 0.8% of 1,900 active; shares compounds with D1 mod; in the data active means luminescence above about 3900
Isoprot counter: counter-screen for D1 modulators: isoproterenol response in HEK293 cells | 63% of 2,200 active | HEK293 D1 CRE-luciferase, isoproterenol EC30 counter-screen | AID 647 | calls only at 10 µM | shares compounds with D1 mod;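 active means luminescence in either replicate above plate mean of wells with a partly effective reference agonist dose plus 3 SD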;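 further: isoproterenol raises cAMP through native beta-adrenoceptor Gs so signal bypasses D1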
* hit, by the source's call; i = inactive; ? = inconclusive; / = not tested or not shown; + = active, no number. In the library only some 11% were active in any assay of this set; here they are far more common.

SMILES | M1 antag | SF1 activator | D1 mod | mHtt clearance | RORa activator | M1 agonist | M1 agonist conf | M4 agonist ctr | M1 antag conf | mGluR4 antag | others
CC(C)N1CCc2c(sc(N)c2C#N)C1 | 0.0839 | 0.9 | -0.377 | / | 4.0 | 13.4 | / | / | / | /
CC(C)(C)C(=O)c1sc(Nc2ccccc2)nc1N | 0.666 | 48.3 | 12.1* | 36.0 | 21.4 | 3.07* | ? | -57.1 | / | / | D1 PAM confirm=16628*;D1 ag no DA=1584;Isoprot counter=+
COCCCNC(=O)C(C#N)c1nc2ccccc2nc1N1CCCC1 (stereo unspecified) | -1.74 | -5.0 | 12.1* | -4.3 | 7.1 | 340* | 230* | 749* | / | / | D1 PAM confirm=18008*;D1 ag no DA=1688;Isoprot counter=+
CCOC(=O)C1CCCN(C2CC(=O)N(c3cccc(C(F)(F)F)c3)C2=O)C1 (stereo unspecified) | -3.31* | -7.6 | / | / | 1.5 | 9.04* | 66.5* | -37.7 | 619 | 238
CCOC(=O)C1CCN(C(=O)CSCc2nc(-c3ccc(OCC)cc3)oc2C)CC1 | -1.61 | -24.1 | 5.73* | / | 21.1 | 5.14* | -10.6 | ? | / | / | D1 PAM confirm=12112*;D1 ag no DA=1828;Isoprot counter=+
O=C(O)CCNc1ccc2c(c1)OCCO2 | 1.23 | 8.4 | 0.00859 | -32.5 | 2.7 | -0.0389 | / | / | / | /
COC(=O)c1ccc(C(=O)OC)c(NC(=O)CSc2cccc[n+]2[O-])c1 | / | / | / | 27.0 | / | / | / | / | / | /
COc1ccccc1N1CCN(Cc2ccc(OC)c(OC)c2OC)CC1 | -6.28* | -29.3 | 0.0453 | / | -22.3 | -2.64* | -15.7 | -35.7 | 601 | 197
O=C(C1CCN(S(=O)(=O)c2cccc3cccnc23)CC1)N1CCn2c1nc1ccccc12 | 6.61* | -0.8 | 4.87* | 33.4 | 7.6 | 22.3* | -11.4 | -43.4 | / | / | D1 PAM confirm=12004*;D1 ag no DA=2024;Isoprot counter=+
O=C1c2ccccc2C(Nc2ccc(F)cc2F)N1CCN1CCOCC1 (stereo unspecified) | -0.0547 | 5.4 | -0.82 | / | -2.5 | 0.552 | / | / | / | /
COC(=O)c1cc2ccsc2n1Cc1cc(=O)n2ccccc2n1 | -7.39* | 12.8 | / | / | 10.7 | -1.81* | -15.5 | -47.2 | 27.7* | 201
COc1cccc(C(c2nnnn2Cc2ccccc2)N2CCN(C(=O)c3ccco3)CC2)c1OC (stereo unspecified) | -10.8* | 6.9 | 0.148 | 46.6 | -23.1 | -2.31* | -12.8 | -13 | 514 | 184
CCN1C(=S)SC(=O)C1=C1C=C(C)N(Cc2ccco2)C(C)=C1 | 0.169 | 52.9* | -1.65 | / | 18.5 | 27* | 135* | 234* | / | /
N=c1oc2c3c4c(cc2cc1C(=O)Nc1ccccc1)CCCN4CCC3 | -15.1* | 47.1 | / | 62.9 | 7.5 | 221* | 3358* | 2806* | / | /
Cc1ccccc1Nc1nc(N)nc(CSc2nc3ccccc3c(=O)n2CCCO)n1 | 0.155 | 13.2 | 2.96* | / | -7.5 | 4.08* | ? | -48.8 | / | / | D1 PAM confirm=8640*;D1 ag no DA=1664;Isoprot counter=+
CCCCCOc1ccc(C2C(C(C)=O)=C(C)Nc3ncnn32)cc1OC (stereo unspecified) | 0.574 | -8.6 | 1.86 | / | -2.0 | -0.722 | / | / | / | /

Screens: PubChem, several laboratories
